GPR7 antagonist: blocks human GPR7 receptor signaling; inhibition, % at 4.4 µM; P48145; GPR7-expressing cells, fluorescence antagonist assay; actives 1.1% (n = 290,000); in the data active = inhibition above about 16%, passing the limit was not always enough;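 note: cells stimulated with the agonist NPW; 0% = agonist with vehicle and 100% = vehicle without agonist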
Target sequence (P48145 whole entry, looked up): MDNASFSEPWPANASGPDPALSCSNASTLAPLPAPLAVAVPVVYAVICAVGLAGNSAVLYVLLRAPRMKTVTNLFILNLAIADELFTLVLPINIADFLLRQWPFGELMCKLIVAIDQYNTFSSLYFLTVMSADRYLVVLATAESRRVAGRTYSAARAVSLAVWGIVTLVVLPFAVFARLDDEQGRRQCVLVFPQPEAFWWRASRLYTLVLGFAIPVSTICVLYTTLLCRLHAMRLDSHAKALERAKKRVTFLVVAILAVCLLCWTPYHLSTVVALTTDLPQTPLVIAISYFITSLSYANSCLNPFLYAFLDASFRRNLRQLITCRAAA
EP2 modulator: modulates human prostaglandin E2 receptor EP2 signaling; EP2-expressing cells, cAMP HTRF FRET, PGE2 co-stimulation; actives 0.83% (n = 260,000); induction, % at 25 µM; P43116; AID 940;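 active = compounds whose cAMP rise, as percent of the full-agonist control response, exceeds 60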;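 note: rat C6 glioma line stably carrying human EP2 under a CMV promoter; the protocol text gives 20 µM as final concentration; 100% = response of wells given 1 µM PGE2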
OX1R antag-1: OX1R (human) antagonism; OX1R-expressing cells, FRET antagonist read-out; inhibition, % at 6.6 µM; actives 1.8% (n = 330,000); in the data active = inhibition mostly above about 38%, no sharp cut-off; inactive = mostly below about 40%;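 note: 0% = agonist challenge alone and 100% = reference antagonist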
OX1R antag-2: human HCRTR1 antagonism; actives 0.43% (n = 330,000); inhibition, % at 5 µM; CHO/OX1R cells, Fluo-8 calcium fluorescence, orexin A; O43613;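 active = inhibition above its plate's threshold, mean inhibition of all tested compounds on the plate plus 3 SD, cut at about 37% in these data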;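 note: 0% = orexin A challenge wells and 100% = SB-334867-A antagonist wells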
EP2 antag: inhibitors of human EP2 prostaglandin E2 receptor; inhibition, % at 25 µM; P43116; actives 0.52% (n = 260,000); C6 glioma cells expressing human EP2, cAMP TR-FRET; cells stimulated with saturating PGE2;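 active = percent inhibition above 40 after rounding to a whole number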;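 note: rat C6 glioma host cells with rolipram phosphodiesterase inhibitor present; the protocol text gives 20 µM as final concentration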
CHO parental Ca: counter-screen for OX1R antagonists: effect in parental CHO cells | parental CHO-K1, ATP-induced calcium, Fluo-8 fluorescence | inhibition, % at 5.6 µM | actives 0.63% (n = 330,000);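 active = inhibition above that plate's mean sample inhibition plus 3 SD, cut at about 26% in these data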;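 note: 0% = ATP-challenged DMSO wells and 100% = DMSO wells without ATP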
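Test system: parental CHO cells; detection: calcium-sensitive Fluo-8 fluorescence; evaluation: percent inhibition of calcium signal; also added: ATP as calcium-mobilizing challenge; repeats: one well per compound; control set: ATP-challenged DMSO wells low, unchallenged DMSO wells high; compound: single nominal dose of 5.6 µM per compound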
OX1R HTRF conf: OX1R (human) antagonism, HTRF confirmed. inhibition, % at 6.6 µM. actives 49% (n = 1,800). OX1R-expressing cells, HTRF antagonist assay. shares compounds with OX1R antag-1; in the data active = inhibition above about 55%;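 note: CHO cells expressing OX1R stimulated with orexin A at about EC80; 0% = agonist challenge alone and 100% = reference antagonist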
CHO-K1 HTRF: counter-screen for OX1R antagonists: effect in parental CHO-K1 cells; HTRF counterscreen; inhibition, % at 6.6 µM; AID 493232; shares compounds with OX1R antag-1; actives 48% (n = 1,800); in the data active = inhibition above about 17%;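 note: 0% = agonist challenge with vehicle and 100% = vehicle alone without agonist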
An asterisk follows results filed as active. The list is not random: actives were taken first. Their share in the collection is about 3.7%.

How did Cc1c(CCOC(=O)c2cc([N+](=O)[O-])cc([N+](=O)[O-])c2)sc[n+]1CCCCS(=O)(=O)[O-] do in these assays?
GPR7 antagonist: -11.2; EP2 modulator: 6.9; OX1R antag-1: 173.9*; OX1R antag-2: -4.1; EP2 antag: 1.7; CHO parental Ca: -2.5; OX1R HTRF conf: 72.0*; CHO-K1 HTRF: 84.9*

Results for COc1ccc(-n2nc(C(=O)N3CCCCC3)c(C)c(C#N)c2=O)cc1 ?
GPR7 antagonist: -1.7; EP2 modulator: 31.2; OX1R antag-1: 112.9*; OX1R antag-2: -12.1; EP2 antag: 13.7; CHO parental Ca: -8.8; OX1R HTRF conf: 77.3*; CHO-K1 HTRF: 50.3*

Results for NC(=O)N=Nc1c(O)[nH]c2ccc([N+](=O)[O-])cc12 ?
GPR7 antagonist: 4.4; EP2 modulator: 1.0; OX1R antag-1: 101.7*; OX1R antag-2: -18.9; EP2 antag: 11.7; CHO parental Ca: -7.1; OX1R HTRF conf: 44.5; CHO-K1 HTRF: 62.6*

How did O=C(/C=C/c1ccc([N+](=O)[O-])cc1)NCc1cccnc1 do in these assays?
GPR7 antagonist: 13.8; EP2 modulator: -7.9; OX1R antag-1: 104.3*; OX1R antag-2: -3.4; CHO parental Ca: 2.6; OX1R HTRF conf: 35.5; CHO-K1 HTRF: 36.3*

What do the screens show for `O=C1c2ccc3c4c(ccc(c24)C(=O)N1NC(=O)C(F)(F)F)CC3`?
GPR7 antagonist: -6.2; EP2 modulator: 5.8; OX1R antag-1: 22.2; OX1R antag-2: -0.1; EP2 antag: 8.6; CHO parental Ca: -6.4

What do the screens show for `O=C(Nc1cccc(S(=O)(=O)Nc2ccccc2Cl)c1)c1ccc(Cl)nc1`?
GPR7 antagonist: -9.6; EP2 modulator: -20.1; OX1R antag-1: 66.6; OX1R antag-2: 15.7; EP2 antag: 8.9; CHO parental Ca: 20.9

How did CC(=O)Nc1ccccc1NS(=O)(=O)c1cccc([N+](=O)[O-])c1 do in these assays?
GPR7 antagonist: -0.2; EP2 modulator: 0.7; OX1R antag-1: 43.5; OX1R antag-2: 8.9; EP2 antag: 8.4; CHO parental Ca: 2.5

What do the screens show for `O=C(NCCc1ccccc1)[C@@H]1CC=C[C@@H]2CCN(Cc3ccccc3)C(=O)[C@@H]21`?
OX1R antag-1: 78.7*; OX1R antag-2: 13.3; EP2 antag: 18.6; CHO parental Ca: -13.6; OX1R HTRF conf: 88.8*; CHO-K1 HTRF: 6.9

How did COCCCNc1nc2ccccc2nc1NS(=O)(=O)c1cccc(Cl)c1 do in these assays?
GPR7 antagonist: -16.9; OX1R antag-1: 11.5; OX1R antag-2: -8.8; CHO parental Ca: -14.4

How did COc1cc(/C=C2\CC/C(=C\c3cc(OC)c(OC)c(OC)c3)C2=O)cc(OC)c1OC do in these assays?
GPR7 antagonist: 8.8; EP2 modulator: -19.5; OX1R antag-1: 15.2; OX1R antag-2: -31.8; EP2 antag: 5.1; CHO parental Ca: -21.4

How did O=C(c1ccco1)N1CCN(S(=O)(=O)c2ccc(C3CCCCC3)cc2)CC1 do in these assays?
GPR7 antagonist: -11.1; EP2 modulator: -20.4; OX1R antag-1: 14.4; OX1R antag-2: -26.7; EP2 antag: 7.4; CHO parental Ca: -0.7

Results for CC(C)C[C@H]1CN=C(Nc2ccccc2)N1CCC1CCCC1 ?
GPR7 antagonist: 23.9; OX1R antag-1: 21.7; OX1R antag-2: -35.2; CHO parental Ca: -21.6

How did COc1ccc2nc3sc(C(=O)NCCCN4CCc5ccccc5C4)cc3cc2c1 do in these assays?
GPR7 antagonist: -6.8; EP2 modulator: -46.1; OX1R antag-1: 79.6*; OX1R antag-2: -18.0; EP2 antag: 13.5; CHO parental Ca: -20.0; OX1R HTRF conf: 28.9; CHO-K1 HTRF: 20.2*

Results for Cc1ccc2nc3c(cc(C(=O)NCC4CCCO4)c(=N)n3CC3CCCO3)c(=O)n2c1 (stereo unspecified) ?
GPR7 antagonist: -11.2; OX1R antag-1: 140.2*; OX1R antag-2: -14.2; CHO parental Ca: -10.3; OX1R HTRF conf: 49.4; CHO-K1 HTRF: 72.5*

How did Cc1[nH]c2ccccc2c1/C=N/Nc1nncn1N do in these assays?
GPR7 antagonist: -6.9; EP2 modulator: -86.1; OX1R antag-1: 139.2*; OX1R antag-2: 21.3; EP2 antag: 4.8; CHO parental Ca: -4.5; OX1R HTRF conf: 16.8; CHO-K1 HTRF: 9.8

Results for O=C(Nc1ccc2nc3n(c(=O)c2c1)CCCC3)c1cccnc1Cl ?
OX1R antag-1: 4.9; OX1R antag-2: -21.7; CHO parental Ca: -8.3

Screening data (PubChem BioAssay)
